Laboratory results from ChEMBL document CHEMBL2034836, “Synthesis and anti-HIV activities of glutamate and peptide conjugates of nucleoside reverse transcriptase inhibitors” (J Med Chem, 2012).

Tests used:
[1] = test system: Human immunodeficiency virus 1; assay: Antiviral activity against HIV1 3B infected in HeLa P4/R5 cells assessed as reduction of viral infection incubated for 2 hrs followed by incubated in drug-free medium for 46 hrs by single round infection beta-galactosidase reporter gene assay; assay type: functional, organism-based; conditions: Human immunodeficiency virus 1, 3B
Method in brief: (§1)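 P4R5 MAGI cells (CD4 and coreceptors, HIV-1 LTR–β-galactosidase reporter) seeded at 1.2 × 10^4 cells/well ~18 h before infection; exposed 2 h at 37 °C to cell-free X4 IIIB or R5 BaL virus with or without compound, washed, cultured 46 h more; β-galactosidase chemiluminescent read-out. Infection reduction relative to untreated; EC50 by regression; triplicate wells; dextran sulfate control.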

[2] = test system: Human immunodeficiency virus 1; assay: Antiviral activity against HIV1 BaL infected in HeLa P4/R5 cells assessed as reduction of viral infection incubated for 2 hrs followed by incubated in drug-free medium for 46 hrs by single round infection beta-galactosidase reporter gene assay; assay type: functional, organism-based; conditions: Human immunodeficiency virus 1, BaL; method in brief: as §1
HeLa = assay: Cytotoxicity against human HeLa P4/R5 cells after 48 hrs by MTT assay; assay type: cell-based; conditions: read-out: EC50 (the source's name)
Method in brief: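 Same P4R5 MAGI cell design as the infection assay but without virus; viability read by MTT tetrazolium reduction; each concentration tested in triplicate wells.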

[3] = test system: Human immunodeficiency virus 1; assay: Antiviral activity against wild type HIV1 clade B 94US3393IN clinical isolate infected in PHA-P-stimulated human PBMC assessed as reverse transcriptase activity incubated for 6 hrs followed by incubated in drug-free medium for 6 days by multiround infection assay; assay type: functional, organism-based; conditions: Human immunodeficiency virus 1, clade B 94US3393IN
[4] = test system: Human immunodeficiency virus 1; assay: Antiviral activity against wild type HIV1 clade C 98USMSC5016 clinical isolate infected in PHA-P-stimulated human PBMC assessed as reverse transcriptase activity incubated for 6 hrs followed by incubated in drug-free medium for 6 days by multiround infection assay; assay type: functional, organism-based; conditions: Human immunodeficiency virus 1, clade C 98USMSC5016
[5] = test system: Human immunodeficiency virus 1; assay: Antiviral activity against NNRTI-resistant HIV1 clade B A-17 clinical isolate infected in PHA-P-stimulated human PBMC assessed as reverse transcriptase activity incubated for 6 hrs followed by incubated in drug-free medium for 6 days by multiround infection assay; assay type: functional, organism-based; conditions: Human immunodeficiency virus 1, clade B A-17
[6] = test system: Human immunodeficiency virus 1; assay: Antiviral activity against multidrug-resistant HIV1 clade B 4775-5 clinical isolate infected in PHA-P-stimulated human PBMC assessed as reverse transcriptase activity incubated for 6 hrs followed by incubated in drug-free medium for 6 days by multiround infection assay; assay type: functional, organism-based; conditions: Human immunodeficiency virus 1, clade B 4775-5
[7] = test system: Human immunodeficiency virus 1; assay: Ratio of zidovudine EC50 to compound EC50 for HIV1 3B infected in HeLa P4/R5 cells; assay type: functional
[8] = test system: Human immunodeficiency virus 1; assay: Ratio of zidovudine EC50 to compound EC50 for HIV1 BaL infected in HeLa P4/R5 cells; assay type: functional
[9] = test system: Human immunodeficiency virus 1; assay: Ratio of lamivudine EC50 to compound EC50 for HIV1 3B infected in HeLa P4/R5 cells; assay type: functional
[10] = test system: Human immunodeficiency virus 1; assay: Ratio of lamivudine EC50 to compound EC50 for HIV1 BaL infected in HeLa P4/R5 cells; assay type: functional

| SMILES | EC50 [1] [nM] | EC50 [2] [nM] | CC50 (HeLa) [nM] | other results |
| --- | --- | --- | --- | --- |
| CCCCCCCCCCCCCC(=O)NCCCC[C@H](NC(=O)[C@H](CCC(=O)OC[C@H]1O[C@@H](n2cc(C)c(=O)[nH]c2=O)C[C@@H]1F)NC(=O)CCCCCCCCCCCCC)C(=O)O | 26800 | 29100 | > 108000 |  |
| CCCCCCCCCCCCCC(=O)NCCCC[C@H](NC(=O)CCNC(=O)[C@H](CCC(=O)OC[C@H]1O[C@@H](n2cc(C)c(=O)[nH]c2=O)C[C@@H]1F)NC(C)=O)C(=O)O | 10600 | 6900 | > 121000 |  |
| CCCCCCCCCCCCCC(=O)OC[C@H](NC(C)=O)C(=O)NCCC(=O)N[C@@H](CCC(=O)OC[C@H]1O[C@@H](n2cc(C)c(=O)[nH]c2=O)C[C@@H]1F)C(=O)NCC(=O)O | 11100 | 6900 | > 119000 |  |
| CCCCCCCCCCCCCC(=O)OC[C@H](NC(C)=O)C(=O)NCCC(=O)N[C@@H](CCC(=O)OC[C@H]1O[C@@H](n2cc(C)c(=O)[nH]c2=O)C[C@@H]1N=[N+]=[N-])C(=O)NCC(=O)O | 63100 | 86400 | > 116000 |  |
| CCCCCCCCCCCCCC(=O)N[C@@H](CCC(=O)OC[C@H]1O[C@@H](n2cc(C)c(=O)[nH]c2=O)C[C@@H]1F)C(=O)OC[C@H]1O[C@@H](n2cc(C)c(=O)[nH]c2=O)C[C@@H]1N=[N+]=[N-] | 2400 | 3600 | > 120000 |  |
| CC(=O)N[C@@H](CCC(=O)OC[C@H]1O[C@@H](n2cc(C)c(=O)[nH]c2=O)C[C@@H]1F)C(=O)OC[C@H]1O[C@@H](n2cc(C)c(=O)[nH]c2=O)C[C@@H]1N=[N+]=[N-] | 13500 | 13100 | > 151000 |  |
| CCCCCCCCCCCCCC(=O)N[C@@H](CCC(=O)OC[C@H]1O[C@@H](n2cc(C)c(=O)[nH]c2=O)C[C@@H]1F)C(=O)OC[C@@H]1O[C@H](n2ccc(N)nc2=O)CS1 | 2000 | 2700 | > 126000 |  |
| CC(=O)N[C@@H](CCC(=O)OC[C@H]1O[C@@H](n2cc(C)c(=O)[nH]c2=O)C[C@@H]1F)C(=O)OC[C@@H]1O[C@H](n2ccc(N)nc2=O)CS1 | 17000 | 12300 | > 160000 |  |
| CCCCCCCCCCCCCC(=O)N[C@@H](CCC(=O)OC[C@H]1O[C@@H](n2cc(C)c(=O)[nH]c2=O)C[C@@H]1N=[N+]=[N-])C(=O)OC[C@@H]1O[C@H](n2ccc(N)nc2=O)CS1 | 6000 | 6500 | > 122000 |  |
| CC(=O)N[C@@H](CCC(=O)OC[C@H]1O[C@@H](n2cc(C)c(=O)[nH]c2=O)C[C@@H]1N=[N+]=[N-])C(=O)OC[C@@H]1O[C@H](n2ccc(N)nc2=O)CS1 | 12000 | 13400 | > 154000 |  |
| Cc1cn([C@H]2C[C@H](N=[N+]=[N-])[C@@H](COC(=O)CC[C@H](NC(=O)CCC(=O)OC[C@H]3O[C@@H](n4cc(C)c(=O)[nH]c4=O)C[C@@H]3F)C(=O)OC[C@@H]3O[C@H](n4ccc(N)nc4=O)CS3)O2)c(=O)[nH]c1=O | 900 | 1400 | > 107000 | IC50 [3]: 26.7 nM; IC90 [3]: 161 nM; IC50 [4]: 22.7 nM; IC90 [4]: 84.5 nM; IC50 [5]: 12.9 nM; IC90 [5]: 28.3 nM; IC50 [6]: 5.9 nM; IC90 [6]: 46 nM; Ratio EC50 [7]: 12; Ratio EC50 [8]: 10; Ratio EC50 [9]: 36; Ratio EC50 [10]: 8 |
| CCCCCCCCCCCCCC(=O)N[C@@H](CCC(=O)O)C(=O)OC[C@H]1O[C@@H](n2cc(C)c(=O)[nH]c2=O)C[C@@H]1F | 6300 | 7700 | > 51000 |  |
| CCCCCCCCCCCCCC(=O)N[C@@H](CCC(=O)OC[C@@H]1O[C@H](n2ccc(N)nc2=O)CS1)C(=O)OC[C@H]1O[C@@H](n2cc(C)c(=O)[nH]c2=O)C[C@@H]1F | 600 | 300 | > 38000 |  |
| CCCCCCCCCCCCCC(=O)N[C@@H](CCC(=O)OC[C@@H]1O[C@H](n2cc(F)c(N)nc2=O)CS1)C(=O)OC[C@H]1O[C@@H](n2cc(C)c(=O)[nH]c2=O)C[C@@H]1F | 400 | 100 | > 37000 |  |
| Cc1cn([C@H]2C[C@H](F)[C@@H](CO)O2)c(=O)[nH]c1=O [ALOVUDINE] | 800 | 400 |  | IC50 [3]: 2 nM; IC90 [3]: 20.4 nM; IC50 [4]: 2 nM; IC90 [4]: 12.3 nM; IC50 [5]: 26 nM; IC90 [5]: 87.2 nM; IC50 [6]: 107 nM; IC90 [6]: 1060 nM |
| Nc1nc(=O)n([C@@H]2CS[C@H](CO)O2)cc1F [EMTRICITABINE] | 2000 | 800 |  |  |
| Nc1ccn([C@@H]2CS[C@H](CO)O2)c(=O)n1 [LAMIVUDINE] | 32700 | 11300 |  |  |
| Cc1cn([C@H]2C[C@H](N=[N+]=[N-])[C@@H](CO)O2)c(=O)[nH]c1=O [ZIDOVUDINE] | 10800 | 14200 |  | IC90 [3]: 21.3 nM; IC90 [4]: 34.2 nM; IC90 [5]: 152 nM; IC90 [6]: 10700 nM |
